Test results taken from ChEMBL document CHEMBL4433251, “Discovery of BR102375, a new class of non-TZD PPARγ full agonist for the treatment of type 2 diabetes” (Bioorg Med Chem Lett, 2019).
Active and inactive are the calls of the source. The calls are words filed in the database; no cut-off is given here.

Tests used:
[1] = target: T1, Peroxisome proliferator-activated receptor gamma (Homo sapiens) (UniProt P37231); assay: Agonist activity at PPARgamma (unknown origin) assessed as receptor transactivation after 24 hrs by TK-PPRE-Luc expressing cells based luciferase reporter gene assay relative to pioglitazone
T1 sequence (whole entry): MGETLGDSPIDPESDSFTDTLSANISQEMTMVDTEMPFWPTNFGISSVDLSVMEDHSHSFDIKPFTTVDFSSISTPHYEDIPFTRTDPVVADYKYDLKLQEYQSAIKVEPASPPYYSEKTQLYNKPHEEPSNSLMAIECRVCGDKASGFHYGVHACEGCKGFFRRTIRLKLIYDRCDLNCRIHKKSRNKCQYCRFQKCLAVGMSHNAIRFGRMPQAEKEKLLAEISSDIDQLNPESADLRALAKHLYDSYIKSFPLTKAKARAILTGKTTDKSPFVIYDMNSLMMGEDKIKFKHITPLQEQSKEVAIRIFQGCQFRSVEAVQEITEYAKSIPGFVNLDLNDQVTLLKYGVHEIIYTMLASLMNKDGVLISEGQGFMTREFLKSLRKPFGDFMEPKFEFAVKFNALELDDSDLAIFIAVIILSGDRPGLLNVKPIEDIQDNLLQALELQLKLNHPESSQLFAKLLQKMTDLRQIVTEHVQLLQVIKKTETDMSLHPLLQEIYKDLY
In short: (§1)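 Luciferase reporter gene assay in cells transfected with PPRE and luciferase genes; luciferase induction measured over a range of concentrations to derive EC50 and Amax; Amax expressed as a percentage relative to pioglitazone.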

[2] = target: T2, Peroxisome proliferator-activated receptor gamma (Homo sapiens, UniProt P37231); assay: Agonist activity at PPARgamma (unknown origin) assessed as receptor transactivation after 24 hrs by TK-PPRE-Luc expressing cells based luciferase reporter gene assay; in short: as §1
T2 sequence (P37231 whole entry): T1 sequence (whole entry)

[3] = target: T3, Peroxisome proliferator-activated receptor gamma (Mus musculus) (UniProt P37238); assay: Agonist activity at GAL4-tagged mouse PPARgamma LBD expressed in monkey CV1 cells assessed as receptor transactivation incubated for 24 hrs by luciferase reporter gene assay relative to telmisartan; type: cell-based
T3 sequence (whole entry): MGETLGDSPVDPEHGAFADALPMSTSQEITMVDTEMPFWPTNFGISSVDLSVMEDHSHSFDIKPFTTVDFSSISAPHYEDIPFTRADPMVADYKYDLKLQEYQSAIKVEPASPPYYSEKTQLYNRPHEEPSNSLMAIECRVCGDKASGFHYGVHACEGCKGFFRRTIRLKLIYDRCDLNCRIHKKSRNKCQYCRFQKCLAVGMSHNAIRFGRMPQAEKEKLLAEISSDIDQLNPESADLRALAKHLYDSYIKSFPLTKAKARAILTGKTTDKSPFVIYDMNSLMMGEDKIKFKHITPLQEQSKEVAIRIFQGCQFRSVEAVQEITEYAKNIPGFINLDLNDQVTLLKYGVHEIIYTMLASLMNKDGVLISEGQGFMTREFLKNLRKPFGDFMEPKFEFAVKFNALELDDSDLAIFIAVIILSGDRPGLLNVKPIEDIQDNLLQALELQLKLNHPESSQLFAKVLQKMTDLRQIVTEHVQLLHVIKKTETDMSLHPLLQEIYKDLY

[4] = Stability in human liver microsomes assessed as parent compound remaining at 30 mins; type: ADME, Microsome; conditions: read-out: Stability
In short: (§2)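 Compound incubated with liver microsomes (mouse, rat, dog, human) for 30 min; stability expressed as % of parent concentration remaining.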

[5] = AUClast in mouse at 10 mg/kg, po; type: ADME, organism-based; parameters: dose 10 mg/kg, route oral, time 0 - last; conditions: in vivo
hERG (KCNH2) = hERG (KCNH2) (Homo sapiens, UniProt Q12809); assay: Inhibition of human ERG at 10 uM
In short: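 hERG: % inhibition measured at 10 µM.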

CYP2D6 = CYP2D6 (Homo sapiens, UniProt P10635); assay: Inhibition of CYP2D6 (unknown origin) assessed as percentage remaining activity at 10 uM; type: ADME; conditions: read-out: INH
In short: (§3)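 CYP isoforms 1A2, 2C9, 2C19, 2D6, 3A4: % remaining enzyme activity in presence of 10 uM compound.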

[6] = Stability in rat liver microsomes assessed as parent compound remaining at 30 mins; type: ADME, Microsome; conditions: read-out: Stability; in short: as §2
CYP2C19 = CYP2C19 (Homo sapiens, UniProt P33261); assay: Inhibition of CYP2C19 (unknown origin) assessed as percentage remaining activity at 10 uM; type: ADME; conditions: read-out: INH; in short: as §3
[7] = Cmax in mouse at 10 mg/kg, po; type: ADME, organism-based; parameters: dose 10 mg/kg, route oral; conditions: in vivo
[8] = Stability in dog liver microsomes assessed as parent compound remaining at 30 mins; type: ADME, Canis lupus familiaris, Microsome; conditions: read-out: Stability; in short: as §2
[9] = Stability in mouse liver microsomes assessed as parent compound remaining at 30 mins; type: ADME, Microsome; conditions: read-out: Stability; in short: as §2
[10] = Half life in mouse at 10 mg/kg, po; type: ADME, organism-based; conditions: in vivo
CYP2C9 = CYP2C9 (Homo sapiens, UniProt P11712); assay: Inhibition of CYP2C9 (unknown origin) assessed as enzyme remaining activity at 10 uM; type: ADME; conditions: read-out: INH; in short: as §3
CYP3A4 = CYP3A4 (Homo sapiens, UniProt P08684); assay: Inhibition of CYP3A4 (unknown origin) assessed as percentage remaining activity at 10 uM; type: ADME; conditions: read-out: INH; in short: as §3
[11] = Tmax in mouse at 10 mg/kg, po; type: ADME, organism-based; conditions: in vivo
CYP1A2 = target: T4, CYP1A2 (Homo sapiens, UniProt P05177); assay: Inhibition of CYP1A2 (unknown origin) assessed as enzyme remaining activity at 10 uM; type: ADME; conditions: read-out: INH; in short: as §3
T4 sequence (P05177 whole entry): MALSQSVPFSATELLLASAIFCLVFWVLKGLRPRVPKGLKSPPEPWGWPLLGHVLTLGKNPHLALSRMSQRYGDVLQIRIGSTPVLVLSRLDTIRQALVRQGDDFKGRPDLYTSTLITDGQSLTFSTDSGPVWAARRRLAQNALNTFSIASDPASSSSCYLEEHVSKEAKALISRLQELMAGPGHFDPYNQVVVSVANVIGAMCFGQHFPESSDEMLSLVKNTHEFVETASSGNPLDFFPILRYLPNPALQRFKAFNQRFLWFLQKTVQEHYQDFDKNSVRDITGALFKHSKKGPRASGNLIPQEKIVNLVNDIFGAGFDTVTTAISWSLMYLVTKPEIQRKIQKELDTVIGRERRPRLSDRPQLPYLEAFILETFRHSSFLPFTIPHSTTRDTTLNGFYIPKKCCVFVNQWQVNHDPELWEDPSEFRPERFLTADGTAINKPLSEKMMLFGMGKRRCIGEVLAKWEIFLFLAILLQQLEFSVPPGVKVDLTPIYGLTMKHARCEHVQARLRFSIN

Mus musculus [12] = assay: Antidiabetic activity in db/db mouse assessed as reduction in random blood glucose level at 30 mg/kg, po administered daily once for 2 weeks; type: functional, organism-based
Mus musculus [13] = assay: Antidiabetic activity in db/db mouse assessed as reduction in blood glucose level at 30 mg/kg, po administered daily once for 2 weeks and measured on day 14 by OGTT method; type: functional, organism-based
[14] = Toxicity in db/db mouse assessed as reduction in food intake at 30 mg/kg, po administered daily once and measured on day 7; type: organism-based; conditions: in vivo
Mus musculus [15] = assay: Antidiabetic activity in db/db mouse assessed as reduction in body weight gain at 30 mg/kg, po administered daily once for 2 weeks; type: functional, organism-based

Sequence of CYP2D6 (P10635 whole entry, canonical isoform): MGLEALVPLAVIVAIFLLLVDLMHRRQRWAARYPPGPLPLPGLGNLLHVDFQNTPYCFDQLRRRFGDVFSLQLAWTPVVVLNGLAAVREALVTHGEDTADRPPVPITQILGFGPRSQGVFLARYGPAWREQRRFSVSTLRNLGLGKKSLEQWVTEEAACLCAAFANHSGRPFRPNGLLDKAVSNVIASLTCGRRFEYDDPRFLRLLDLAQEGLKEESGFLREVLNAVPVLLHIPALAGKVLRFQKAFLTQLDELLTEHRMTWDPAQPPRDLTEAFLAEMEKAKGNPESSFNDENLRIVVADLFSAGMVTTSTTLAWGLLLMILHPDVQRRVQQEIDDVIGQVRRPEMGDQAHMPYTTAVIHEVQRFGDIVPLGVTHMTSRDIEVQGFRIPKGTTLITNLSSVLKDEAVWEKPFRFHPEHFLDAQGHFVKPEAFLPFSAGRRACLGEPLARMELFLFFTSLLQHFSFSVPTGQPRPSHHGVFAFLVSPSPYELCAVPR
Sequence of hERG (KCNH2) (Q12809 whole entry): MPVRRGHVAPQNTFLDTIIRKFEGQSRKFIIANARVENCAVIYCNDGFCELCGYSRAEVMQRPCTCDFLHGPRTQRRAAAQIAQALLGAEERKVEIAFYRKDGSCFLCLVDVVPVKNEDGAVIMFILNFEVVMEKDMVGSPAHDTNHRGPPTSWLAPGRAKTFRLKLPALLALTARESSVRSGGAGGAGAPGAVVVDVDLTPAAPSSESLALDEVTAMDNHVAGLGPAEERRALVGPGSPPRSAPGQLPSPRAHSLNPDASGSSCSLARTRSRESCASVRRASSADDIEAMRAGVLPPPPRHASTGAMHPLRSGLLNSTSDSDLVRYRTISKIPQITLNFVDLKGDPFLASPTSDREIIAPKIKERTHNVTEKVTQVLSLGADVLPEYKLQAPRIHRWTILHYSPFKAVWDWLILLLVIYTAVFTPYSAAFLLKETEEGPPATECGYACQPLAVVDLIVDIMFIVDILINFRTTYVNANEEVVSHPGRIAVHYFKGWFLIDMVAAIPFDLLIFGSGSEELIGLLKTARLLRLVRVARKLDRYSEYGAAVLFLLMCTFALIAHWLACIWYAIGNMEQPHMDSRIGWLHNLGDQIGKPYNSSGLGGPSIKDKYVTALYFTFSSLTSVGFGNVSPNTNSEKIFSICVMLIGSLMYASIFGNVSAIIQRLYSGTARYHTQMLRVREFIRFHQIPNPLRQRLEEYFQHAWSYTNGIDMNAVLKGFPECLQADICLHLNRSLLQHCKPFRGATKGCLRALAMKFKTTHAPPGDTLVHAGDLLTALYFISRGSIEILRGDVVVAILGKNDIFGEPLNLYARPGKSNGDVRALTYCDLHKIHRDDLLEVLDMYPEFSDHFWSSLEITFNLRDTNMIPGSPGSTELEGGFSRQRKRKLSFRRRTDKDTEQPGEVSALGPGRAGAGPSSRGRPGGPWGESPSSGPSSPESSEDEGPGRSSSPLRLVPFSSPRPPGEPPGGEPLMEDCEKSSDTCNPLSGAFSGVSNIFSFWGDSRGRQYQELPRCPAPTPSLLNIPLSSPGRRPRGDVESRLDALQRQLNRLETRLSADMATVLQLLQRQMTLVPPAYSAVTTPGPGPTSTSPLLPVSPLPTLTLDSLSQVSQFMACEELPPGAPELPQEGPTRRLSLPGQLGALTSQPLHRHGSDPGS
Sequence of CYP2C9 (P11712 whole entry): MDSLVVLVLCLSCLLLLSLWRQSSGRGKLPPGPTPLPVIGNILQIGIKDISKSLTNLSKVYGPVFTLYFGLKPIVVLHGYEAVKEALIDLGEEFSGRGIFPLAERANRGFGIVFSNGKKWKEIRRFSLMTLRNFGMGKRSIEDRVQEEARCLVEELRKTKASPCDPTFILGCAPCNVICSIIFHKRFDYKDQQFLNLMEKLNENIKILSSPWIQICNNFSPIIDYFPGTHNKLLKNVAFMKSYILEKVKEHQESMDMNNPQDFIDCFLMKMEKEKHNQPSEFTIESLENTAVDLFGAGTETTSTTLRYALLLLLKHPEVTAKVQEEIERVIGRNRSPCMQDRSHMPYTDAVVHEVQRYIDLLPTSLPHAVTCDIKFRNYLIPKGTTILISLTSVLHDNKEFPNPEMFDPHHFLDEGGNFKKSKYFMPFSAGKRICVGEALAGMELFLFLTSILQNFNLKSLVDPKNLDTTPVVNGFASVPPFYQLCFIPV
Sequence of CYP2C19 (P33261 whole entry): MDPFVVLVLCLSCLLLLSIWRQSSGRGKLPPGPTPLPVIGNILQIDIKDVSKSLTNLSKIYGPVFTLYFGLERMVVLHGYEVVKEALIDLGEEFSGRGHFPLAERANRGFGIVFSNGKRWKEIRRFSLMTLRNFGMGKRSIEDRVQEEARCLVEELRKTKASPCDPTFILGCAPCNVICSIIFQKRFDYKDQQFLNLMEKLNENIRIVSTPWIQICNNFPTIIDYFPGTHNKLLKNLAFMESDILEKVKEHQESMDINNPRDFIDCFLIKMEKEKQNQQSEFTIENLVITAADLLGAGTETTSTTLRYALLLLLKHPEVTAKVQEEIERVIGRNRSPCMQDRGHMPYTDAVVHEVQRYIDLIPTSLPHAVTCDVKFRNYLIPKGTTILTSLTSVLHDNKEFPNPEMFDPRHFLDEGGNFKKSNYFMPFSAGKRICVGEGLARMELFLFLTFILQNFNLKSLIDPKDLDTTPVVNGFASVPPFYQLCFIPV
Sequence of CYP3A4 (P08684 whole entry): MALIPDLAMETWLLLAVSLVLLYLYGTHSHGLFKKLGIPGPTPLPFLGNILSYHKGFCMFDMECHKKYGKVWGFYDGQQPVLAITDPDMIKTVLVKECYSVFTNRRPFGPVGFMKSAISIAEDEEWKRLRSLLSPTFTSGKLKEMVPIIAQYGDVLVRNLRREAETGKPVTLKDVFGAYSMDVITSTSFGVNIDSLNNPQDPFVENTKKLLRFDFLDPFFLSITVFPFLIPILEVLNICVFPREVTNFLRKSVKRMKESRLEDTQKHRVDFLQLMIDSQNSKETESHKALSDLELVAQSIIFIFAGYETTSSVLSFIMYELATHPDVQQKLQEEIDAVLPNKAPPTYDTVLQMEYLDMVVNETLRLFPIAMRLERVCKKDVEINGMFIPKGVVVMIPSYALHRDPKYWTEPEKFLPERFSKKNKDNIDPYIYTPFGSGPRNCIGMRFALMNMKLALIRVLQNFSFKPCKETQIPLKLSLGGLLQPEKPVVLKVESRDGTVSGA

SMILES | %max [1] | EC50 [2] | %max [3] | also measured
CCCCc1nc(C)c(Cc2noc(C(C)(C)C)n2)c(=O)n1Cc1ccc(-c2ccccc2-c2noc(=O)[nH]2)cc1 |  |  | 258% | 
CCCCc1nc(C(C)C)c(Cc2nc(C(C)(C)C)no2)c(=O)n1Cc1ccc(-c2ccccc2-c2noc(=O)[nH]2)cc1 | 123% | 0.59 µM |  | remaining at 0.5 h [4]: 12%; AUC(0-t) [5]: 581 ng·h/mL; inhibition at 10 µM (hERG (KCNH2)): 16%; activity at 10 µM (CYP2D6): 89%; remaining at 0.5 h [6]: 13%; activity at 10 µM (CYP2C19): 78%; Cmax [7]: 547 ng/mL; remaining at 0.5 h [8]: 13%; remaining at 0.5 h [9]: 24%; half-life [10]: 49.2 min; activity at 10 µM (CYP2C9): 33%; activity at 10 µM (CYP3A4): 50%; Tmax [11]: 19.8 min; activity at 10 µM (CYP1A2): 92%
CCCCc1nc(C(C)C)c(Cc2nc(C3CC3)no2)c(=O)n1Cc1ccc(-c2ccccc2-c2noc(=O)[nH]2)cc1 | 102% | 2.55 µM |  | 
CCCCc1nc(C(C)C)c(Cc2nnc(C)o2)c(=O)n1Cc1ccc(-c2ccccc2-c2noc(=O)[nH]2)cc1 |  |  | 80% | 
CCCCc1nc(C(C)C)c(Cc2nnc(-c3ccc(OC)cc3)o2)c(=O)n1Cc1ccc(-c2ccccc2-c2noc(=O)[nH]2)cc1 |  |  | 73% | 
CCCCc1nc(C)c(Cc2nc(C)ns2)c(=O)n1Cc1ccc(-c2ccccc2-c2noc(=O)[nH]2)cc1 |  |  | 93% | 
CCCCc1nc(C(C)C)c(Cc2nnc(C)s2)c(=O)n1Cc1ccc(-c2ccccc2-c2noc(=O)[nH]2)cc1 |  |  | 79% | 
CCCCc1nc(C(C)C)c(Cc2nnc(C(C)(C)C)s2)c(=O)n1Cc1ccc(-c2ccccc2-c2noc(=O)[nH]2)cc1 |  |  | 180% | 
CCCCc1nc(C)c(Cc2nnc(-c3ccc(F)cc3)[nH]2)c(=O)n1Cc1ccc(-c2ccccc2-c2noc(=O)[nH]2)cc1 |  |  | 71% | 
CCCCc1nc(C)c(Cc2nc(C)n[nH]2)c(=O)n1Cc1ccc(-c2ccccc2-c2noc(=O)[nH]2)cc1 |  |  | 61% | 
CCCCc1nc(C)c(Cc2noc(C(C)C)n2)c(=O)n1Cc1ccc(-c2ccccc2-c2noc(=O)[nH]2)cc1 |  |  | 233% | 
CCc1ccc(CCOc2ccc(CC3SC(=O)NC3=O)cc2)nc1 (stereo not drawn) [PIOGLITAZONE] |  |  |  | Activity (Mus musculus [12]): Active; Activity (Mus musculus [13]): Active; Activity [14]: Toxic; Activity (Mus musculus [15]): inactive
CCCCc1nc(C(C)C)c(Cc2nc(C)ns2)c(=O)n1Cc1ccc(-c2ccccc2-c2noc(=O)[nH]2)cc1 |  |  | 79% | 
CCCCc1nc(C(C)C)c(Cc2nc(C)no2)c(=O)n1Cc1ccc(-c2ccccc2-c2noc(=O)[nH]2)cc1 | 93% | 1.05 µM | 207% | 
CCCCc1nc(C)c(Cc2nnc(C)s2)c(=O)n1Cc1ccc(-c2ccccc2-c2noc(=O)[nH]2)cc1 |  |  | 71% | 

Now from value to molecule, other results behind:

%max [1] | EC50 [2] | %max [3] | SMILES | also measured
68% | 4.21 µM |  | CCCCc1nc(C)c(Cc2nc(CCOC)no2)c(=O)n1Cc1ccc(-c2ccccc2-c2noc(=O)[nH]2)cc1 | 
 |  | 136% | CCCCc1nc(C)c(Cc2nc(C)no2)c(=O)n1Cc1ccc(-c2ccccc2-c2noc(=O)[nH]2)cc1 | 
72% | 1.38 µM |  | CCCCc1nc(C)c(Cc2nc(Cc3cc(F)cc(F)c3)no2)c(=O)n1Cc1ccc(-c2ccccc2-c2noc(=O)[nH]2)cc1 | 
82% | 1.39 µM |  | CCCCc1nc(C)c(Cc2nc(Cc3cccc(F)c3)no2)c(=O)n1Cc1ccc(-c2ccccc2-c2noc(=O)[nH]2)cc1 | 
60% | 3.39 µM |  | CCCCc1nc(C)c(Cc2nc(COC)no2)c(=O)n1Cc1ccc(-c2ccccc2-c2noc(=O)[nH]2)cc1 | 
 |  | 150% | CCCCc1nc(C)c(Cc2noc(-c3ccccc3F)n2)c(=O)n1Cc1ccc(-c2ccccc2-c2noc(=O)[nH]2)cc1 | 
80% | 1.48 µM |  | CCCCc1nc(C(C)C)c(Cc2nc(Cc3ccc(F)cc3)no2)c(=O)n1Cc1ccc(-c2ccccc2-c2noc(=O)[nH]2)cc1 | 
101% | 1.32 µM |  | CCCCc1nc(C)c(Cc2nc(C(C)C)no2)c(=O)n1Cc1ccc(-c2ccccc2-c2noc(=O)[nH]2)cc1 | 
105% | 1.75 µM |  | CCCCc1nc(C)c(Cc2nc(Cc3ccccc3)no2)c(=O)n1Cc1ccc(-c2ccccc2-c2noc(=O)[nH]2)cc1 | 
92% | 1.14 µM |  | CCCCc1nc(C(C)C)c(Cc2nc(Cc3ccccc3)no2)c(=O)n1Cc1ccc(-c2ccccc2-c2noc(=O)[nH]2)cc1 | 
89% | 4.25 µM |  | CCCCc1nc(C)c(Cc2nc(C3CC3)no2)c(=O)n1Cc1ccc(-c2ccccc2-c2noc(=O)[nH]2)cc1 | 
81% | 2.41 µM |  | CCCCc1nc(C)c(Cc2nc(Cc3ccc(F)cc3)no2)c(=O)n1Cc1ccc(-c2ccccc2-c2noc(=O)[nH]2)cc1 | 
